Experimental data taken from ChEMBL document CHEMBL1156816, “Antiangiogenic effect of dual/selective alpha(5)beta(1)/alpha(v)beta(3) integrin antagonists designed on partially modified retro-inverso cyclotetrapeptide mimetics” (J Med Chem, 2010).
The source made the active and inactive calls. The rule behind the calls is not given here. Non-standard residues stand in square brackets, D forms with d. Residues, ends and D or L forms follow the SMILES beside them.

Legend:
Integrin alpha-5/beta-1 = Integrin alpha-5/beta-1 (Homo sapiens, UniProt P05556+P08648); assay: Inhibition of alpha5beta1 integrin-mediated cell adhesion in human K562 cells on fibronectin coated plate after 30 mins; assay type: cell-based
In short: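 Wells coated overnight at 4 °C with fibronectin or vitronectin (10 μg/mL). Cells were preincubated 30 min at room temperature with compound (≤1% DMSO), then plated at 50000/well and left 1 h at room temperature. After PBS wash, adherent cells were quantified by hexosaminidase substrate read at 405 nm against a calibration curve. Quadruplicate, ≥3 repeats; IC50 calculated.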

Integrin alpha-V/beta-3 [1] = biological target: T1, Integrin alpha-V/beta-3 (Homo sapiens, UniProt P05106+P06756); assay: Inhibition of alphavbeta3 integrin-mediated cell adhesion in human SK-MEL-24 cells on fibronectin coated plate after 30 mins; assay type: cell-based
Integrin alpha-V/beta-3 [2] = biological target: T1, Integrin alpha-V/beta-3; assay: Inhibition of alphavbeta3 integrin-mediated cell adhesion in HUVEC on vitronectin coated plate after 30 mins
HUVEC [3] = assay: Cytotoxicity against HUVEC assessed as change in cell morphology at 10 uM after 16 hrs by flow cytometry using Annexin V/propidium staining; assay type: cell-based; conditions: human
In short: (§1)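 HUVEC exposed 16 h to 1 or 10 μM cyclopeptide; morphology examined. For flow cytometry, cells were detached and fixed 15 min in 1% paraformaldehyde, then PBS-washed. They were resuspended in 10 mM Hepes/NaOH pH 7.4, 140 mM NaCl, 5 mM CaCl₂ with Annexin-V-Fluos and propidium iodide, kept 15 min at room temperature in the dark, then analyzed for intact, apoptotic and necrotic cells.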

HUVEC [4] = assay: Cytotoxicity against HUVEC assessed as increase in level of necrotic cells at 10 uM after 16 hrs by flow cytometry using Annexin V/propidium staining; assay type: cell-based; conditions: human; in short: as §1
HUVEC [5] = assay: Cytotoxicity against HUVEC assessed as change in cell morphology at 1 uM after 16 hrs by flow cytometry using Annexin V/propidium staining; assay type: cell-based; conditions: human; in short: as §1
HUVEC [6] = assay: Cytotoxicity against HUVEC assessed as increase in level of necrotic cells at 1 uM after 16 hrs by flow cytometry using Annexin V/propidium staining; assay type: cell-based; conditions: human; in short: as §1
HUVEC [7] = assay: Inhibition of bFGF-induced angiogenesis in HUVEC cells on Matrigel assessed as number of tube branches at 10 nM after 16 hrs by microscopic analysis; assay type: functional, cell-based; conditions: Homo sapiens
In short: (§2)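 HUVEC (passages 2-7, cultured in EGM) seeded at 5000 cells/well on Matrigel-precoated wells with test compound, with or without bFGF 30 ng/mL. Vehicle up to 1% DMSO in medium. Incubated 16 h at 37 °C. Capillary-like tubes examined by microscopy with camera and counted as tubes per square millimeter. Quadruplicate, repeated three times; mean ± SEM; Newman-Keuls test after ANOVA.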

HUVEC [8] = assay: Antiangiogenic activity in HUVEC on Matrigel assessed as reduction of bFGF-induced tube branches measured per square mm at 10 uM after 16 hrs by microscopic analysis; assay type: functional, Homo sapiens; in short: as §2
HUVEC [9] = assay: Inhibition of bFGF-induced angiogenesis in HUVEC on Matrigel assessed as number of tube branches at 100 to 500 nM after 16 hrs by microscopic analysis; assay type: functional, cell-based; conditions: Homo sapiens; in short: as §2
HUVEC [10] = assay: Inhibition of bFGF-induced angiogenesis in HUVEC on Matrigel assessed as endothelial morphogenesis at 1 uM after 16 hrs by microscopic analysis; assay type: functional, cell-based; conditions: Homo sapiens; in short: as §2
HUVEC [11] = assay: Antiangiogenic activity in HUVEC on Matrigel assessed as inhibition of bFGF-induced tube formation at 1 uM after 16 hrs; assay type: functional, cell-based; conditions: Homo sapiens; in short: as §2
[12] = in the assay text read “at 1 uM” for “at 10 uM”

T1 sequence (P05106 27-788 limits assumed): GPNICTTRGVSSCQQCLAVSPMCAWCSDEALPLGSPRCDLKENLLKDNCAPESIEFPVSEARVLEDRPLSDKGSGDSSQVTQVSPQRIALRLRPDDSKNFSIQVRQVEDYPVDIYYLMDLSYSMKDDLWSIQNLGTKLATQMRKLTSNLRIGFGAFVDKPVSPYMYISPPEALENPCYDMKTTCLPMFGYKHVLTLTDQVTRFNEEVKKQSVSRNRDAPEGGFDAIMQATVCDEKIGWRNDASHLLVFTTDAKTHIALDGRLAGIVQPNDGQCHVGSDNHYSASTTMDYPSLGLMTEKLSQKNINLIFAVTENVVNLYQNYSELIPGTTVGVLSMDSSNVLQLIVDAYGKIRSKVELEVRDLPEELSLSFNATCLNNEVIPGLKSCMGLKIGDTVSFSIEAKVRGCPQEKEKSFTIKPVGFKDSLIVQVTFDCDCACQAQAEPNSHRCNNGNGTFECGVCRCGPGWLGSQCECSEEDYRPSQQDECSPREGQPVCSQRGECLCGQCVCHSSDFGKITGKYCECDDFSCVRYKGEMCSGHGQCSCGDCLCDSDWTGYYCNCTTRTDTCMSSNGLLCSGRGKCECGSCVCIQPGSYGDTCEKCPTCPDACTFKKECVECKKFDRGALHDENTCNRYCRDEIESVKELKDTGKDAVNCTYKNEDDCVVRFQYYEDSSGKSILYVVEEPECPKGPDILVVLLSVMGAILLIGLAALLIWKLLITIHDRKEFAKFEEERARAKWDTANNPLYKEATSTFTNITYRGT
T1 sequence (P06756 31-889 limits assumed): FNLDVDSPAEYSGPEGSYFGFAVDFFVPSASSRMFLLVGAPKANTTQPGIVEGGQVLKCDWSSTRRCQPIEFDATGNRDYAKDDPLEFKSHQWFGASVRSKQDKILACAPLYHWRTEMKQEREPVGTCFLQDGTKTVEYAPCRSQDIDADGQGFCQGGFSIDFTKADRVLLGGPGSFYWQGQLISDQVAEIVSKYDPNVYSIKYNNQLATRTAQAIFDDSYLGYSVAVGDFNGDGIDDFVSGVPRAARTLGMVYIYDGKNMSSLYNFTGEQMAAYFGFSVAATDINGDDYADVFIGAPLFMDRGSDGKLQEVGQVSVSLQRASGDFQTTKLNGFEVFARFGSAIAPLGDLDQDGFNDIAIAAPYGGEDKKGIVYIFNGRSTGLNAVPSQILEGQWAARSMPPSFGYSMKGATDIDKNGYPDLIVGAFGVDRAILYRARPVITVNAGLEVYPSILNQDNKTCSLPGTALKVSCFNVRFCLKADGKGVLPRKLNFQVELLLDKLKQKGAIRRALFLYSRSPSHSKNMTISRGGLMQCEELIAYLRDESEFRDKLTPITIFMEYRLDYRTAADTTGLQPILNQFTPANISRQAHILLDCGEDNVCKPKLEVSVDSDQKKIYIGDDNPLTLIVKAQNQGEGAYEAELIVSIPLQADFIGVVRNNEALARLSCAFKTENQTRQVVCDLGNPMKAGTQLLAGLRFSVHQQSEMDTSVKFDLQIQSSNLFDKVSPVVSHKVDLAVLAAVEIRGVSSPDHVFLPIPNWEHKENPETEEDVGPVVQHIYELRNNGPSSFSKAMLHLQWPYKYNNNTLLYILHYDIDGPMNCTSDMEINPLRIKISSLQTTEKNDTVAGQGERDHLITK
T1 sequence (P06756 891-1048 limits assumed): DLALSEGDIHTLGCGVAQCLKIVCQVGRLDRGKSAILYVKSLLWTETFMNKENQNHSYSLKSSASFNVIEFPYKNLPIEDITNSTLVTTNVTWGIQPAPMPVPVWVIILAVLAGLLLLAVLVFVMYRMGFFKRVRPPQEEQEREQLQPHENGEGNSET
Integrin alpha-5/beta-1, sequence (P05556 21-798 limits assumed): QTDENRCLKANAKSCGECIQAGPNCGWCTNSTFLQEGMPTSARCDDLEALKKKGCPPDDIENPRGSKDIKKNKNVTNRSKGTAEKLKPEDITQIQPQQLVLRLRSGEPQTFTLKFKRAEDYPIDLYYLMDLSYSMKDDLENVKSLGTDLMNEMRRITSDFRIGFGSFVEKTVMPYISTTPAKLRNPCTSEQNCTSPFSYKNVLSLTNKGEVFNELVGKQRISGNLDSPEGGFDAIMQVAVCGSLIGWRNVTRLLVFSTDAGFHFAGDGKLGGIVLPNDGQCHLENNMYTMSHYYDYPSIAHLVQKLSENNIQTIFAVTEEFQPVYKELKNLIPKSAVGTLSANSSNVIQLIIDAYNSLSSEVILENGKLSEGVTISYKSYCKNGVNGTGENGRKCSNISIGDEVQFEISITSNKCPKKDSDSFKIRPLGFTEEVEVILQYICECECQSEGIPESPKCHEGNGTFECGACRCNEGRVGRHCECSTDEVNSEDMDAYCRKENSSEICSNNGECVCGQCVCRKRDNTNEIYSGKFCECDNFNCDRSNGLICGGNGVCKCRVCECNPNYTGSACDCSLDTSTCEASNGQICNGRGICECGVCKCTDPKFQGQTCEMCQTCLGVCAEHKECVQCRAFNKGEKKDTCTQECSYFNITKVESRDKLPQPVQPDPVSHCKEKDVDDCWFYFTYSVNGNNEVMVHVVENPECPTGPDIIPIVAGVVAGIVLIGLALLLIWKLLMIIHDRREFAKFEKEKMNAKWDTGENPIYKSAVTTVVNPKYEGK
Integrin alpha-5/beta-1, sequence (P08648 42-894 limits assumed): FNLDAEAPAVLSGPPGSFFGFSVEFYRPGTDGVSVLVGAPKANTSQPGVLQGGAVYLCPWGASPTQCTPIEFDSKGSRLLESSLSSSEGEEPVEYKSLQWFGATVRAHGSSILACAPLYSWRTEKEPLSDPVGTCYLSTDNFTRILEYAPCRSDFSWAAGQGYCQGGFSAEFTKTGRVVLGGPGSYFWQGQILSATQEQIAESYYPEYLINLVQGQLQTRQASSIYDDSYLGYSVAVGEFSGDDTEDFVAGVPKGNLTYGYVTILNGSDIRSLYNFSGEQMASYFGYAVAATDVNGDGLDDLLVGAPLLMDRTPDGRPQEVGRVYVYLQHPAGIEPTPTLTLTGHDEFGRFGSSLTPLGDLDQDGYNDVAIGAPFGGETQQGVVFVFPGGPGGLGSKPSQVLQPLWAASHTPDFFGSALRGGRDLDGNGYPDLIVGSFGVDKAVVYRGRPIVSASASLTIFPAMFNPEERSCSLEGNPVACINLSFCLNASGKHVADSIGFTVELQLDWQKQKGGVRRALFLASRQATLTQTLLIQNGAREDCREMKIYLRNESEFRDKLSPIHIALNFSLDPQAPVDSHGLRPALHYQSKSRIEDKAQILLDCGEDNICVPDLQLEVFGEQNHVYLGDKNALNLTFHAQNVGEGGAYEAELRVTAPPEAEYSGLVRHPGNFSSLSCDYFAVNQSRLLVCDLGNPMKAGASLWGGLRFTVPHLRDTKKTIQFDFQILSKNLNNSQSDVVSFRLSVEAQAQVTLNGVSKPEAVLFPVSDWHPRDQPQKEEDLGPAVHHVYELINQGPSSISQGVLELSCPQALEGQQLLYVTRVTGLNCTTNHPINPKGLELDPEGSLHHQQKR
Integrin alpha-5/beta-1, sequence (P08648 895-1049 limits assumed): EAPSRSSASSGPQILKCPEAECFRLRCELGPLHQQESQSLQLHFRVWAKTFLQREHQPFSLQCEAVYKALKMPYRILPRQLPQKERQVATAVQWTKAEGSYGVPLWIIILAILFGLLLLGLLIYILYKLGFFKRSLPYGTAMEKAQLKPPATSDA

| SMILES | IC50 (Integrin alpha-5/beta-1) | IC50 (Integrin alpha-V/beta-3 [1]) | IC50 (Integrin alpha-V/beta-3 [2]) | Activity (HUVEC [3]) | Activity (HUVEC [4]) | Activity (HUVEC [5]) | Activity (HUVEC [6]) | Activity (HUVEC [7]) | Activity (HUVEC [8]; [12]) | Activity (HUVEC [9]) | Activity (HUVEC [10]) | Activity (HUVEC [11]) | Activity (HUVEC [8]; Homo sapiens) |
| --- | --- | --- | --- | --- | --- | --- | --- | --- | --- | --- | --- | --- | --- |
| NC(N)=NCCC[C@H]1NC(=O)CC(=O)N[C@@H](CC(=O)O)C(=O)N[C@H](Cc2ccccc2)CNC1=O | > 100 µM | > 100 µM | > 100 µM | Non-toxic | Non-toxic | Non-toxic | Non-toxic |  |  |  |  |  |  |
| NC(N)=NCCC[C@H]1NC(=O)CC(=O)N[C@H](CC(=O)O)C(=O)N[C@H](Cc2ccccc2)CNC1=O | > 100 µM | > 100 µM | > 100 µM | Non-toxic | Non-toxic | Non-toxic | Non-toxic |  |  |  |  |  |  |
| N=C(N)NCCC[C@@H]1NC(=O)CC(=O)N[C@H](CC(=O)O)C(=O)N[C@H](Cc2ccccc2)CNC1=O | 1.3 µM | 2.1 µM | 0.92 µM | Non-toxic | Non-toxic | Non-toxic | Non-toxic |  |  |  |  |  | inactive |
| N=C(N)NCCC[C@@H]1NC(=O)CC(=O)N[C@@H](CC(=O)O)C(=O)N[C@H](Cc2ccccc2)CNC1=O |  |  |  |  |  |  |  | inactive | 5.1 | inactive | Active | Active |  |
| N=C(N)NCCC[C@H]1NC(=O)CC(=O)N[C@@H](CC(=O)O)C(=O)N[C@H](Cc2ccccc2)CNC1=O |  |  |  |  |  |  |  |  |  |  |  |  | inactive |
| N=C(N)NCCC[C@H]1NC(=O)CC(=O)N[C@H](CC(=O)O)C(=O)N[C@@H](Cc2ccccc2)CNC1=O |  |  |  |  |  |  |  |  |  |  |  |  | inactive |
| N=C(N)NCCC[C@H]1NC(=O)CC(=O)N[C@H](CC(=O)O)C(=O)N[C@H](Cc2ccccc2)CNC1=O |  |  |  |  |  |  |  |  |  |  |  |  | inactive |
| N=C(N)NCCC[C@H]1NC(=O)CC(=O)N[C@@H](CC(=O)O)C(=O)N[C@@H](Cc2ccccc2)CNC1=O | 4.7 µM | 2.3 µM | 1.5 µM | Non-toxic | Non-toxic | Non-toxic | Non-toxic |  |  |  |  |  | inactive |

More lines, main results first:

| IC50 (Integrin alpha-5/beta-1) | IC50 (Integrin alpha-V/beta-3 [1]) | IC50 (Integrin alpha-V/beta-3 [2]) | SMILES | Activity (HUVEC [3]) | Activity (HUVEC [4]) | Activity (HUVEC [5]) | Activity (HUVEC [6]) | Activity (HUVEC [7]) | Activity (HUVEC [8]; [12]) | Activity (HUVEC [9]) | Activity (HUVEC [10]) | Activity (HUVEC [11]) | Activity (HUVEC [8]; Homo sapiens) |
| --- | --- | --- | --- | --- | --- | --- | --- | --- | --- | --- | --- | --- | --- |
| > 100 µM | > 100 µM | > 100 µM | CC(C)[C@@H]1NC(=O)[C@@H](Cc2ccccc2)NC(=O)[C@H](CC(=O)O)NC(=O)[C@H](C)NC(=O)[C@H](CCCN=C(N)N)NC1=O (cyclo(AD[dF]VR)) |  |  |  |  |  |  |  |  |  |  |
| 0.024 µM | 0.18 µM | 0.24 µM | NC(N)=NCCC[C@@H]1NC(=O)CC(=O)N[C@@H](CC(=O)O)C(=O)N[C@H](Cc2ccccc2)CNC1=O | Non-toxic | Non-toxic | Non-toxic | Non-toxic |  |  |  |  |  |  |
| 0.52 µM | 11 µM | 25.2 µM | N=C(N)NCCC[C@@H]1NC(=O)CC(=O)N[C@@H](CC(=O)O)C(=O)N[C@@H](Cc2ccccc2)CNC1=O | Non-toxic | Non-toxic | Non-toxic | Non-toxic | inactive | 6.8 | inactive | Active | Active |  |
| > 100 µM | > 100 µM | > 100 µM | N=C(N)NCCC[C@@H]1NC(=O)CC(=O)N[C@H](CC(=O)O)C(=O)N[C@@H](Cc2ccccc2)CNC1=O | Non-toxic | Non-toxic | Non-toxic | Non-toxic |  |  |  |  |  | inactive |
| > 100 µM | > 100 µM | > 100 µM | NC(N)=NCCC[C@H]1NC(=O)CC(=O)N[C@H](CC(=O)O)C(=O)N[C@@H](Cc2ccccc2)CNC1=O | Non-toxic | Non-toxic | Non-toxic | Non-toxic |  |  |  |  |  |  |
| 34.7 µM |  |  | CC(C)[C@@H]1NC(=O)[C@@H](Cc2ccccc2)NC(=O)[C@H](CC(=O)O)NC(=O)CNC(=O)[C@H](CCCN=C(N)N)NC1=O [CYCLORGDFV] |  |  |  |  |  |  |  |  |  |  |
